Experimental data: ChEMBL document CHEMBL1127642, “Potent, selective, and systemically-available inhibitors of acyl-coenzyme A:cholesterol acyl transferase (ACAT)” (J Med Chem, 1994)
Activity calls are given as the source filed them. The calls are words filed in the database; no cut-off is given here.

What was measured:
[1] = target: T1, Sterol O-acyltransferase 1 (Rattus norvegicus, UniProt O70536); test: In vitro potency was determined using Acyl coenzyme A:cholesterol acyltransferase in liver microsomes from rats; set-up: species or system Microsome
T1 sequence (O70536 whole entry): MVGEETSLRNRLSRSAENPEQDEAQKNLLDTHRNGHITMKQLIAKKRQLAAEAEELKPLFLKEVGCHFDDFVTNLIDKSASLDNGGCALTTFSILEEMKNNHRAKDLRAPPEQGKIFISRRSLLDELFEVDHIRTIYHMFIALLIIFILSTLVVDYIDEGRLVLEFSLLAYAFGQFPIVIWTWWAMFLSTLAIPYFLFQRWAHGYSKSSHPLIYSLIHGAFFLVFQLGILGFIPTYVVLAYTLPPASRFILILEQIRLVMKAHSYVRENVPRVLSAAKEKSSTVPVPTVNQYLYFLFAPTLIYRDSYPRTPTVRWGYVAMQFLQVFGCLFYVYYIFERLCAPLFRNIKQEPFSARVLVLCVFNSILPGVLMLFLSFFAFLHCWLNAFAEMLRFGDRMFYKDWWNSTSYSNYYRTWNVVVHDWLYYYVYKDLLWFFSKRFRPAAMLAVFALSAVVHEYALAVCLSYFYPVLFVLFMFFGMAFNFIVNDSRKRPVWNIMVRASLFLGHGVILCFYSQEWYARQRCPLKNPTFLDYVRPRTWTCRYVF
Procedure, shortened: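 Enzyme source was liver microsomes prepared from chow-fed Sprague-Dawley rats, assayed for ACAT activity by the Billheimer method. IC50 was determined.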

[2] = tested on: Cricetinae gen. sp.; test: Effects on cholesterol absorption in hamsters; type: functional, organism-based; conditions: Cricetulus griseus
Procedure, shortened: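 Cholesterol-fed hamsters received radiolabeled cholesterol in a liquid diet together with the drug, and untreated controls were included. Animals were sacrificed 24 h later. Absorption inhibition was estimated from plasma and liver radioactivity relative to controls. Dose-response studies gave ED50, and chow-fed hamsters were also tested.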

[3] = Dose required for 50 percent inhibition of lecithin cholesterol acyl transferase in vitro in rats at 300 uM; No effect
[4] = target: T2, Bile salt-activated lipase (Bos taurus) (UniProt P30122); test: Dose required for 50 percent inhibition of Pancreatic cholesterol esterase in vitro in rats at 300 uM; No effect
T2 sequence (whole entry): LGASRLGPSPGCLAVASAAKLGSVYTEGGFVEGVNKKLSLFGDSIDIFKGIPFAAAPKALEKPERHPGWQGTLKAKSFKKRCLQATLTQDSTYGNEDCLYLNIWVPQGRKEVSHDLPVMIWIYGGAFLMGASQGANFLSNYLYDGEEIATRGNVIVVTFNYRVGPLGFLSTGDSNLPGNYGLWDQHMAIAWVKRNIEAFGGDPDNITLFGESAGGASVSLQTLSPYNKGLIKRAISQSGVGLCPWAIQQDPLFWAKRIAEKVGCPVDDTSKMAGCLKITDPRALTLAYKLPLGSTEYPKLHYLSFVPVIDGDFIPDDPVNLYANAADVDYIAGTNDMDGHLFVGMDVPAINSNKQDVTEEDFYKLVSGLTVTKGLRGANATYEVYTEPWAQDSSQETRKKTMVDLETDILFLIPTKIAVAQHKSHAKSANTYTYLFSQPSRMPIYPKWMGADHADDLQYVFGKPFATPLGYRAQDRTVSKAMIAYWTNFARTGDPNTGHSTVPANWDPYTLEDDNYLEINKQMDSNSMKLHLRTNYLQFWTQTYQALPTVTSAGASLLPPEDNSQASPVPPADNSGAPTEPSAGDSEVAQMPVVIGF

[5] = tested on: Oryctolagus cuniculus; test: Evaluation for the plasma cholesterol lowering in rabbits at the dose 5 mg/kg; type: functional, organism-based; set-up: dose 5 mg/kg
Procedure, shortened: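 Cholesterol-fed New Zealand White rabbits: diet with 0.4% cholesterol and 5% peanut oil for 4 weeks, drug given over the final 3 weeks at a single dose of 5 mg/kg. Read-out is total plasma cholesterol (mg/dL) against untreated controls, mean ± standard deviation, n = 5 per group.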

[6] = Dose required for 50 percent inhibition of rat Pancreatic cholesterol esterase in vitro No effect at 300 uM
[7] = Dose required for 50 percent inhibition of lecithin cholesterol acyl transferase in vitro in rats at 30 uM; No effect
[8] = target: T3, 3-hydroxy-3-methylglutaryl-coenzyme A reductase (Rattus norvegicus) (UniProt P51639); test: Dose required for 50 percent inhibition of 3-Hydroxy-3-methylglutaryl coenzyme A reductase in vitro in rats at 100 uM; No effect
T3 sequence (whole entry): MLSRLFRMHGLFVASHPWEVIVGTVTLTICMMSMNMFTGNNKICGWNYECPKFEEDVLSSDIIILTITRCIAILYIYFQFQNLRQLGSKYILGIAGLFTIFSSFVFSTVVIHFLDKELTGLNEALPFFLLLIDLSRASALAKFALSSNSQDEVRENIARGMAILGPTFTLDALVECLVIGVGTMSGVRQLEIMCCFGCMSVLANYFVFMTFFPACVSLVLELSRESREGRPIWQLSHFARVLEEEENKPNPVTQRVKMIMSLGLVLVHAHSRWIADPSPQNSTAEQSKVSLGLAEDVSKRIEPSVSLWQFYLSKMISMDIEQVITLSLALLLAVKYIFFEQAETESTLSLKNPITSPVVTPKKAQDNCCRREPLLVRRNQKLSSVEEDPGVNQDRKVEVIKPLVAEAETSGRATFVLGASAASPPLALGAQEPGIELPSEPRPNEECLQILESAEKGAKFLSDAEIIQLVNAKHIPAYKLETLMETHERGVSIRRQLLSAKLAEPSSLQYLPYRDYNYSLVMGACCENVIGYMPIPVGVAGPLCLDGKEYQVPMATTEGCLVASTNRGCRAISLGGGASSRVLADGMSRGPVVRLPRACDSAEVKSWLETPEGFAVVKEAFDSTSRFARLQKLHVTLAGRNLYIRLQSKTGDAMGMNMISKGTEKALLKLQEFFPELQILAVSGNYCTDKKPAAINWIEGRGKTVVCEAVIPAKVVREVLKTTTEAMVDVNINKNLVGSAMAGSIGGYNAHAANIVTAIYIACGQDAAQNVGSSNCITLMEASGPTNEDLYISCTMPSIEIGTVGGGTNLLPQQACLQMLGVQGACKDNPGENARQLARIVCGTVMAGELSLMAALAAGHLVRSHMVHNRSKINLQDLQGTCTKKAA

[9] = target: T4, Sterol O-acyltransferase 1 (Rattus norvegicus) (UniProt O70536); conditions: 0.135 uM
T4 sequence (whole entry): T1 sequence (O70536 whole entry)

SMILES | IC50 [1] | Absorption [2] | inhibition [3] | inhibition [4] | Level [5] | inhibition [6] | inhibition [7] | inhibition [8] | inhibition [9]
CCCCCCCC[C@H](SCCCCCC)C(=O)Nc1c(SC)cc(C)nc1SC | 0.022 µM | 0.009 mg/kg | inactive | inactive | 98 mg/dL | inactive |  |  | 
CCCCCCCC[C@H](SCCCCCC)C(=O)Nc1c(SC)ccc2ncccc12 | 0.135 µM | 0.24 mg/kg |  |  | 123 mg/dL |  | inactive | inactive | 50%
CCCCCCCC[C@@H](SCCCCCC)C(=O)Nc1c(SC)ccc2ncccc12 | 0.75 µM |  |  |  |  |  |  |  | 
CCCCCCCCC(SCCCCCC)C(=O)Nc1c(SC)cc(C)nc1SC (single isomer, unassigned) | 0.16 µM |  |  |  |  |  |  |  | 
